This series in a line: Toxicity liver stage against HepG2, at 10uM. Set-up: test concentration 10 uM, cell line HepG2-A16-CD81EGFP. Format: cell-based. As to conditions: human, HepG2-A16-CD81EGFP cells; read-out: INHIBITION
In short, it runs like this: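 Uninfected HepG2-A16-CD81EGFP cells, 3 × 10^3 per well, 1536-well, plated on prespotted compound at 10 μM final, parasite-free screening media added to match infected plates; puromycin 10 μM positive, DMSO 0.5% negative; run in parallel with 48 h PbLuc assay at 37 °C, 5% CO2; viability by CellTiter-Glo luminescence, normalized to controls.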
Take `O=C(C1CC1)N1C[C@@H](F)[C@@H](OCc2nc3ccccc3[nH]2)C1`: the cytotoxicity at 10 µM was -0.0342%.

In the case of `c1ccc(-c2cc(CC3(NCc4ncc[nH]4)COC3)no2)cc1`, the cytotoxicity at 10 µM is 2.05%.

On to `CC(=O)N1CCC(NC[C@H]2Cn3c(-c4ccccc4)cnc3CO2)CC1`, for which the cytotoxicity at 10 µM is -5.04%.

Consider `Cc1ccc(CN2CC(O)CN(C(=O)C3CC3)CC2=O)cc1` (stereo unspecified), for which the cytotoxicity at 10 µM was -2.12%.

In the case of `O=c1c(S(=O)(=O)N2CCCC2)cccn1Cc1c(F)cccc1Cl`, the cytotoxicity at 10 µM worked out at 0.814%.

Take `CC(C)N(C)Cc1n[nH]c2c1CCN(C(=O)c1cc[nH]n1)C2`: the cytotoxicity at 10 µM is -134%.

Regarding `Cc1nn(C)c2nc3c(c(C(=O)/N=c4\[nH]nc(C(C)C)s4)c12)CCC3`, the cytotoxicity at 10 µM was -2.25%.

Consider `Cn1c(=O)[nH]c(=O)c2c1nc1n2CC(c2ccc(Cl)cc2)O1` (stereo unspecified), for which the cytotoxicity at 10 µM is -176%.

Take `Cc1ccc(F)c(-n2nnc(C(=O)O)c2-c2ccncc2)c1`: the cytotoxicity at 10 µM was -4.89%.

For `Cc1nn(C)c2c(=O)n(Cc3ccc(C#N)cc3)nnc12`, the cytotoxicity at 10 µM was found to be 3.12%.

For `CCOc1ccc(NC(C)=O)cc1S(=O)(=O)Nc1ccon1`, the cytotoxicity at 10 µM is -10.8%.

With `Cc1nc(NCC2CCOCC2)cc(C2CCN2S(C)(=O)=O)n1` (stereo unspecified), the cytotoxicity at 10 µM worked out at 2.58%.

Consider `Cc1noc(C)c1-c1cccc(C2CCN(CC(=O)N(C)C)CC2)n1`, for which the cytotoxicity at 10 µM came out at 6.33%.

For `CCOCCCNc1ncc(-c2cccc(F)c2)c(-c2nccn2C)n1`, the cytotoxicity at 10 µM came out at 12.5%.

On to `Cc1nc(C)n(CC(=O)N2CCCC(c3nc(C)n4c(C)csc34)C2)n1` (stereo unspecified), for which the cytotoxicity at 10 µM was determined as 2.08%.

Regarding `NC1(CN2CCOCC2)CCCCC1`, the cytotoxicity at 10 µM is 1.72%.

In the case of `Cc1cccc2nc(CN3CCC(Cn4ccnn4)CC3)cc(=O)n12`, the cytotoxicity at 10 µM was found to be 2.62%.

On to `CCCn1nc(C(=O)N(C)Cc2nnc3n2CCC3)ccc1=O`, for which the cytotoxicity at 10 µM stood at 1.77%.

As for `N#Cc1cccc(S(=O)(=O)NC2CCN(CC(F)(F)F)C2)c1` (stereo unspecified), the cytotoxicity at 10 µM is -1.03%.

Regarding `CC1CN(C)CCN1C(=O)c1cccn1Cc1ccncc1` (stereo unspecified), the cytotoxicity at 10 µM was -5.53%.

Turning to `CCOC(=O)C(C)NC(=O)CCSc1ccc(F)cc1` (stereo unspecified), the cytotoxicity at 10 µM came out at 9.13%.

Turning to `Cc1csc(CN(CC2CCCO2)C(=O)c2occc2C)n1` (stereo unspecified), the cytotoxicity at 10 µM stood at 0.489%.

In the case of `CCc1nc(C2CCCN(C(=O)C3=NN(CC)C(=O)CC3)C2)no1` (stereo unspecified), the cytotoxicity at 10 µM was -9.28%.

Turning to `CC(Nc1cccc2c1OCCO2)C(=O)Nc1cccc(C#N)c1` (stereo unspecified), the cytotoxicity at 10 µM was 4.7%.

As to `Cn1cc(CC2CC(=O)N(Cc3ccc(Cl)cc3)C2=O)cn1` (stereo unspecified), the cytotoxicity at 10 µM is -0.276%.

As to `CN(C1CCN(c2ccccn2)CC1)S(=O)(=O)c1ccc(F)cc1`, the cytotoxicity at 10 µM was found to be 11.2%.

Consider `C[S+]([O-])c1nncn1CC(=O)c1cccc(C(F)(F)F)c1` (stereo unspecified), for which the cytotoxicity at 10 µM was -0.661%.

Take `NCC1(c2cccc(C(F)(F)F)c2)CCCCC1`: the cytotoxicity at 10 µM is -8.66%.

Take `Cc1cn2nc(N3CCn4c(nnc4C(C)C)C3)sc2n1`: the cytotoxicity at 10 µM was determined as 5.73%.

On to `Cn1ccnc1CNC(=O)N(CCCO)C1CCc2ccccc21` (stereo unspecified), for which the cytotoxicity at 10 µM was -11.6%.

For the compound `O=C(c1[nH]nc(C2CC2)c1Cl)N1CCN(C2CC2)CC1`, the cytotoxicity at 10 µM was -5.58%.

For `CC(C)CC(=O)Nc1cc(C(=O)N(C)C(C)C)ccc1Cl`, the cytotoxicity at 10 µM is -7.62%.

With `CC(c1cccnc1)N1CCN(CCc2ccccn2)CC1` (stereo unspecified), the cytotoxicity at 10 µM is -6.18%.

For the compound `CCN(CCNCc1cccc(C#N)c1)C1CC1`, the cytotoxicity at 10 µM was -11.3%.

Turning to `CN(C)C(=O)c1ccc(NCCNc2ccc3ccccc3n2)nc1`, the cytotoxicity at 10 µM was 4.63%.

Regarding `c1nc(CSc2nnc(C3CC3)s2)cs1`, the cytotoxicity at 10 µM is -5.54%.

For the compound `COc1ccc(CNc2nncs2)cc1F`, the cytotoxicity at 10 µM was -4.23%.

Regarding `CCN(C(=O)CCc1ccc2c(c1)OCO2)C1CC(=O)NC1=O` (stereo unspecified), the cytotoxicity at 10 µM is -3.88%.

As for `COc1cc2ccn(CCCO)c(=O)c2cc1F`, the cytotoxicity at 10 µM was -7.91%.

In the case of `Cc1oc(C(=O)O)cc1S(=O)(=O)Nc1c(F)cccc1-n1cccn1`, the cytotoxicity at 10 µM is -3.45%.

On to `COc1ccnc(N2CCN(C(=O)c3csc(C(C)C)n3)CC2)n1`, for which the cytotoxicity at 10 µM was -1.82%.

Turning to `Cc1ccc(CC(=O)N2CCOC(c3nc(C(C)(C)C)n[nH]3)C2)cn1` (stereo unspecified), the cytotoxicity at 10 µM is -5.96%.

Consider `CO[C@H]1CCN(S(=O)(=O)c2cccs2)[C@H]1Cc1ccncc1`, for which the cytotoxicity at 10 µM is -75%.

Regarding `CN(C)C(=O)[C@H]1C[C@H]2OCC[C@H]2N(Cc2ccccn2)C1`, the cytotoxicity at 10 µM is -75.5%.

Regarding `CC1=N[C@@]2(CC[C@@H]3CN(S(=O)(=O)N(C)C)C[C@@H]32)C(=O)N1CC(C)C`, the cytotoxicity at 10 µM came out at 3.16%.

Take `CC(C)N[C@@H]1CC[C@@H]1NC(=O)c1ccccc1OC(F)(F)C(F)F`: the cytotoxicity at 10 µM was 1.77%.

For the compound `Cc1cc(C2CCCN2Cc2ccc(C(=O)Nc3nccs3)cc2)on1` (stereo unspecified), the cytotoxicity at 10 µM was -6.03%.

Regarding `COCC(O)CNC(=O)c1cc(COc2ccc3c(c2)CCCC3)on1` (stereo unspecified), the cytotoxicity at 10 µM is -147%.

Consider `CC(C)(C)C(=O)N1CCCC1c1ccc(C(=O)N2CCOCC2)s1` (stereo unspecified), for which the cytotoxicity at 10 µM was -145%.

On to `CC(C)c1nccc(CN2CCCC(O)(CN(C)C)C2)n1` (stereo unspecified), for which the cytotoxicity at 10 µM worked out at 2.89%.

`Cc1nnsc1CN1CCCC1c1nc(-c2ccccc2)no1` (stereo unspecified): the cytotoxicity at 10 µM is -45.8%.

For the compound `Cc1cccnc1CN(C)C(C(=O)O)c1ccc(-c2ccn[nH]2)cc1` (stereo unspecified), the cytotoxicity at 10 µM came to 12.2%.

On to `COc1cccc(CC2CN(C(=O)c3ccnn3C)CCO2)c1` (stereo unspecified), for which the cytotoxicity at 10 µM came out at 0.769%.

Turning to `CC(C)c1ncc(CN2C[C@@H](CN3CCCN(C)CC3)[C@@H](CO)C2)cn1`, the cytotoxicity at 10 µM is -9.77%.

For `Cc1c(CN2CCCC(C(=O)c3ccccc3)C2)cc(C#N)n1C` (stereo unspecified), the cytotoxicity at 10 µM was -6.63%.

As for `CCN1CCC(N2CCN(C)C3(CCC(=O)N(CCOC)CC3)C2)CC1` (stereo unspecified), the cytotoxicity at 10 µM was -0.724%.

For the compound `Cc1ccnc(CC(C)N(C)Cc2ccc3c(c2)OCCO3)c1` (stereo unspecified), the cytotoxicity at 10 µM is -4.24%.

Regarding `CC(C)CN1CCCn2nc(CNC(=O)CCCc3cn[nH]c3)cc2C1`, the cytotoxicity at 10 µM is -6.36%.

In the case of `CCCOCCN1CCC2(CC1)CC(c1ccccc1)C(=O)N2C` (stereo unspecified), the cytotoxicity at 10 µM was 38.1%.

`COc1c(CNCc2ccc(N3CCCC3)nc2)c(C(C)C)nn1C`: the cytotoxicity at 10 µM was -11.5%.

With `Cc1nc(C)n(CC2CCCN2Cc2nc(-c3ccoc3)no2)n1` (stereo unspecified), the cytotoxicity at 10 µM was -8.48%.

For the compound `c1ccc(CNc2cc(C3CCCNC3)ccn2)nc1` (stereo unspecified), the cytotoxicity at 10 µM was -0.565%.

In the case of `Cc1c(NC(=O)CN2CCN(C3CCCC3)C(=O)C2)cnn1C`, the cytotoxicity at 10 µM was determined as 5.25%.

On to `Cn1nc(CN2CCOCC2)c2c1CN(Cc1ccsc1)C2`, for which the cytotoxicity at 10 µM was -145%.

Consider `CN1CCN(C)C(c2nnc3ccc(C(=O)N4CCOCC4)cn23)C1` (stereo unspecified), for which the cytotoxicity at 10 µM is -130%.

For the compound `O=C(c1ccoc1)N1CCC(NCc2ccccc2Cl)CC1`, the cytotoxicity at 10 µM was found to be 3.95%.

Regarding `CNC(=O)CN1CCC12CCN(C(=O)Cc1ccccc1)C2` (stereo unspecified), the cytotoxicity at 10 µM is -75.4%.

Take `O=C(c1cnccn1)N1CCCC2(CCN(Cc3ccc(F)cc3)C2)C1` (stereo unspecified): the cytotoxicity at 10 µM was -153%.

Consider `COCCNC(=O)C1CN(Cc2cccc(C)n2)Cc2ccnn2C1` (stereo unspecified), for which the cytotoxicity at 10 µM is -79.2%.

Consider `Cc1nc(N2CCCC2)nc2c1CCN(Cc1ccoc1)CC2`, for which the cytotoxicity at 10 µM is -134%.

As for `Cc1nc(CN2C(=O)COC3(CCN(C)CC3)C2C)cs1` (stereo unspecified), the cytotoxicity at 10 µM is -128%.

(Values after ChEMBL document CHEMBL4513216, “Probing the Open Global Health Chemical Diversity Library for Multistage-Active Starting Points for Next-Generation Antimalarials” (ACS Infect Dis, 2020).)
